Test results from ChEMBL document CHEMBL4261546, “Synthesis of novel pentacyclic triterpene-Neu5Ac2en derivatives and investigation of their in vitro anti-influenza entry activity” (Medchemcomm, 2017).
Active and inactive are the calls of the source. The rule behind the calls is not given here.

Tests used:
MDCK [1] = test: Cytotoxicity against MDCK cells assessed as reduction in cell viability at 10 uM after 40 hrs by CellTiter-Glo assay; type: cell-based, Canis lupus familiaris; settings: dog
Method in brief: (§1)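 Preliminary cytotoxicity screen in MDCK cells at 10 μM and 100 μM. Cells seeded overnight in DMEM with 10% FBS at 37 °C, 5% CO2, then exposed to compound for 40 h. CellTiter-Glo read-out, viability expressed as % of untreated control after background correction. Paclitaxel served as positive control.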

MDCK [2] = test: Cytotoxicity against MDCK cells assessed as reduction in cell viability at 100 uM after 40 hrs by CellTiter-Glo assay; type: cell-based, Canis lupus familiaris; settings: dog; method in brief: as §1
Influenza A virus [3] = test: Antiviral activity against Influenza A virus (A/WSN/33(H1N1)) infected in MDCK cells assessed as reduction in virus-induced cytopathic effect after 40 hrs by CellTiter-Glo assay; type: functional, organism-based; settings: A/WSN/1933(H1N1)
Method in brief: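 MDCK cells grown overnight in DMEM with 10% FBS at 37 °C, 5% CO2. Medium replaced with compound plus A/WSN/33 virus (MOI 0.1) in DMEM with 1% FBS, 2 μg/mL TPCK-trypsin and 1% DMSO final. After 40 h, CellTiter-Glo luminescence read as CPE. IC50 is the mean of ≥3 independent determinations with standard deviations.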

[4] = Cytotoxicity against MDCK cells assessed as reduction in cell viability after 40 hrs by CellTiter-Glo assay; type: cell-based, Canis lupus familiaris; settings: dog
Method in brief: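 MDCK cells seeded in DMEM with 10% FBS and cultured overnight at 37 °C, 5% CO2. Compounds added and incubated 40 h, then CellTiter-Glo viability measured. Viability % = background-corrected signal of treated well divided by control well, ×100. CC50 is the concentration giving 50% cell death.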

[5] = Selectivity index, ratio of CC50 for MDCK cells to IC50 for Influenza A virus (A/WSN/33(H1N1)) infected in MDCK cells; type: toxicity, cell-based; settings: dog, read-out: Ratio CC50/IC50
Method in brief: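 SI = CC50/IC50. CC50 comes from the 40 h CellTiter-Glo viability assay in uninfected MDCK cells. IC50 comes from the 40 h CellTiter-Glo CPE-reduction assay with A/WSN/33 at MOI 0.1.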

Influenza A virus [6] = test: Antiviral activity against Influenza A virus (A/WSN/33(H1N1)) infected in MDCK cells assessed as reduction in virus-induced cytopathic effect up to 100 uM after 40 hrs by microscopic method; type: functional, organism-based; settings: A/WSN/1933(H1N1)
Method in brief: (§2)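 MDCK cultures were set up as in the CPE assay: compound with or without A/WSN/33 infection (MOI 0.1), DMEM with 1% FBS and TPCK-trypsin. At 40 h post-infection, wells carrying compound up to 100 μM were inspected microscopically. Scored features were cell aggregation and detachment from the dish.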

MDCK [7] = test: Cytotoxicity against MDCK cells assessed as morphological changes up to 100 uM after 40 hrs by microscopic method; type: cell-based, Canis lupus familiaris; settings: dog; method in brief: as §2
Erythrocyte = test: Induction of haemagglutination in chicken RBC at 1.5 to 40 uM after 30 mins; type: cell-based, Gallus gallus; settings: 0.5 h
Method in brief: (§3)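 Hemagglutination assay. Freshly prepared 1% v/v chicken RBCs in saline were then added. After 30 min at room temperature, RBC aggregation was scored visually. Anti-HA antibody was the reference.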

[8] = molecular target: Hemagglutinin (Influenza A virus) (UniProt B4URE7); test: Inhibition of Influenza A virus (A/WSN/33(H1N1)) HA-mediated haemagglutination in chicken RBC at 1.5 to 40 uM after 30 mins; type: cell-based; settings: Influenza A virus (A/WSN/1933(H1N1)); method in brief: as §3
Sequence of Hemagglutinin (Influenza A virus) (B4URE7 as listed by the source): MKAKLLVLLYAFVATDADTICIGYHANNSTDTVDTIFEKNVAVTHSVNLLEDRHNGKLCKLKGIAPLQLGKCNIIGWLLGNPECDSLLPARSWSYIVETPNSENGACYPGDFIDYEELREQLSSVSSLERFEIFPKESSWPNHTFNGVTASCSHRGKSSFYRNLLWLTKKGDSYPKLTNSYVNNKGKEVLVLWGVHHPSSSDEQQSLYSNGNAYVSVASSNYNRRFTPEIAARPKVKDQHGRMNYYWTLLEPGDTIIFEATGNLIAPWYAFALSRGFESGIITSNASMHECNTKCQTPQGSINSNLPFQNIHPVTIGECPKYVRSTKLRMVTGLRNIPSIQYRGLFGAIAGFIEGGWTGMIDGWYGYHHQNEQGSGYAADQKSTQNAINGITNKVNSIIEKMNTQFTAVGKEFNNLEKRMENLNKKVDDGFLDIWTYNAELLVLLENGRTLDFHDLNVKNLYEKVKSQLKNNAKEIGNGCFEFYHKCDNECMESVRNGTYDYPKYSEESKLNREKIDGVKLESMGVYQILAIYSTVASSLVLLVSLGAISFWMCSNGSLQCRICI

[9] = molecular target: Neuraminidase (Influenza A virus (strain A/Wilson-Smith/1933 H1N1) (Influenza A virus(strain A/WS/1933 H1N1))) (UniProt P03470); test: Inhibition of Influenza A virus (A/WSN/33(H1N1)) NA up to 100 uM using 4-MUNANA as substrate after 30 mins by fluorescence spectrophotometric assay; settings: Influenza A virus (A/WSN/1933(H1N1))
Sequence of Neuraminidase (Influenza A virus (strain A/Wilson-Smith/1933 H1N1) (Influenza A virus(strain A/WS/1933 H1N1))) (P03470 whole entry): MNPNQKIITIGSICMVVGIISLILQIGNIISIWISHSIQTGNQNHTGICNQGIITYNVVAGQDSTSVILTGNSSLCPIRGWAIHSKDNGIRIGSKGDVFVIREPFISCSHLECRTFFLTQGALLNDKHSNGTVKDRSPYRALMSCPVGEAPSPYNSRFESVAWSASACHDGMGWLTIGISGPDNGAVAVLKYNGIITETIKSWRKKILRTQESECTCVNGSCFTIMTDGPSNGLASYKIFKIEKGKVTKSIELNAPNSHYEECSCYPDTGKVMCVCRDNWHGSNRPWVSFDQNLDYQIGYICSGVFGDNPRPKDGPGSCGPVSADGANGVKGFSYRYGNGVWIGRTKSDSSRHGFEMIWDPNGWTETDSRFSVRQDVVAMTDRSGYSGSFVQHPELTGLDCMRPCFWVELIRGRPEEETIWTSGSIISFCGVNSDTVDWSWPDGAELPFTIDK
Method in brief: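 NA activity was measured with A/WSN/33 virus as the enzyme source, mixed with compound and 20 μM MUNANA in 32.5 mM MES (4 mM CaCl2, pH 6.5). Incubated 30 min at 37 °C, then stopped with 34 mM NaOH. Fluorescent product read at ex 360 nm / em 460 nm.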

[10] = Inhibition of Influenza virus NA; design: species or system unidentified influenza virus

| Compound | Activity (MDCK [1]) | Activity (MDCK [2]) | IC50 (Influenza A virus [3]) | CC50 at 40 h [4] | selectivity ratio [5] | other results |
| --- | --- | --- | --- | --- | --- | --- |
| COC(=O)C1=C[C@H](n2cc(CNC(=O)[C@]34CC[C@@H](C)[C@H](C)[C@H]3C3=CC[C@@H]5[C@@]6(C)CC[C@H](O)C(C)(C)[C@@H]6CC[C@@]5(C)[C@]3(C)CC4)nn2)[C@@H](NC(C)=O)[C@H]([C@H](OC(C)=O)[C@@H](COC(C)=O)OC(C)=O)O1 | Non-Toxic | Toxic | – | – | – | – |
| C=C(C)[C@@H]1CC[C@]2(C(=O)N[C@H]3C=C(C(=O)OC)O[C@@H]([C@H](O)[C@H](O)CO)[C@@H]3NC(C)=O)CC[C@]3(C)[C@H](CC[C@@H]4[C@@]5(C)CC[C@H](O)C(C)(C)[C@@H]5CC[C@]43C)[C@@H]12 | Non-Toxic | – | > 100 µM | – | – | – |
| COC(=O)C1=C[C@H](n2cc(CNC(=O)[C@]34CCC(C)(C)C[C@H]3C3=CC[C@@H]5[C@@]6(C)CC[C@H](O)C(C)(C)[C@@H]6CC[C@@]5(C)[C@]3(C)C[C@H]4O)nn2)[C@@H](NC(C)=O)[C@H]([C@H](OC(C)=O)[C@@H](COC(C)=O)OC(C)=O)O1 | Non-Toxic | Toxic | > 100 µM | – | – | – |
| COC(=O)C1=C[C@H](NC(=O)[C@]23CC[C@@H](C)[C@H](C)[C@H]2C2=CC[C@@H]4[C@@]5(C)CC[C@H](O)C(C)(C)[C@@H]5CC[C@@]4(C)[C@]2(C)CC3)[C@@H](NC(C)=O)[C@H]([C@H](O)[C@H](O)CO)O1 | Non-Toxic | Toxic | – | – | – | – |
| COC(=O)C1=C[C@@H](n2cc(CNC(=O)[C@]34CCC(C)(C)C[C@H]3C3=CC[C@@H]5[C@@]6(C)CC[C@H](O)C(C)(C)[C@@H]6CC[C@@]5(C)[C@]3(C)CC4)nn2)[C@@H](NC(C)=O)[C@H]([C@H](O)[C@H](O)CO)O1 | Non-Toxic | – | > 100 µM | – | – | – |
| COC(=O)C1=C[C@H](n2cc(CNC(=O)[C@]34CC[C@@H](C)[C@H](C)[C@H]3C3=CC[C@@H]5[C@@]6(C)CC[C@H](O)C(C)(C)[C@@H]6CC[C@@]5(C)[C@]3(C)CC4)nn2)[C@@H](NC(C)=O)[C@H]([C@H](O)[C@H](O)CO)O1 | Non-Toxic | Toxic | > 100 µM | – | – | – |
| COC(=O)C1=C[C@H](n2cc(CNC(=O)[C@]34CCC(C)(C)C[C@H]3C3=CC[C@@H]5[C@@]6(C)CC[C@H](O)C(C)(C)[C@@H]6CC[C@@]5(C)[C@]3(C)C[C@H]4O)nn2)[C@@H](NC(C)=O)[C@H]([C@H](O)[C@H](O)CO)O1 | Non-Toxic | – | 55 µM | > 200 µM | > 3.6 | – |
| COC(=O)C1=C[C@H](n2cc(CNC(=O)[C@]34CCC(C)(C)C[C@H]3C3=CC[C@@H]5[C@@]6(C)CC[C@H](O)C(C)(C)[C@@H]6CC[C@@]5(C)[C@]3(C)CC4)nn2)[C@@H](NC(C)=O)[C@H]([C@H](OC(C)=O)[C@@H](COC(C)=O)OC(C)=O)O1 | Non-Toxic | Toxic | – | – | – | – |
| COC(=O)C1=C[C@H](NC(=O)[C@]23CCC(C)(C)C[C@H]2C2=CC[C@@H]4[C@@]5(C)CC[C@H](O)C(C)(C)[C@@H]5CC[C@@]4(C)[C@]2(C)C[C@H]3O)[C@@H](NC(C)=O)[C@H]([C@H](OC(C)=O)[C@@H](COC(C)=O)OC(C)=O)O1 | Non-Toxic | – | 15.5 µM | > 200 µM | > 32.3 | – |
| C=C(C)[C@@H]1CC[C@]2(C(=O)NCc3cn([C@H]4C=C(C(=O)OC)O[C@@H]([C@H](OC(C)=O)[C@@H](COC(C)=O)OC(C)=O)[C@@H]4NC(C)=O)nn3)CC[C@]3(C)[C@H](CC[C@@H]4[C@@]5(C)CC[C@H](O)C(C)(C)[C@@H]5CC[C@]43C)[C@@H]12 | Non-Toxic | Toxic | – | – | – | – |
| COc1cc(/C=C/C(=O)CC(=O)/C=C/c2ccc(O)c(OC)c2)ccc1O [CURCUMIN] | – | – | 6.7 µM | – | 7.2 | – |
| C=C(C)[C@@H]1CC[C@]2(C(=O)N[C@H]3C=C(C(=O)OC)O[C@@H]([C@H](OC(C)=O)[C@@H](COC(C)=O)OC(C)=O)[C@@H]3NC(C)=O)CC[C@]3(C)[C@H](CC[C@@H]4[C@@]5(C)CC[C@H](O)C(C)(C)[C@@H]5CC[C@]43C)[C@@H]12 | Non-Toxic | – | > 100 µM | – | – | – |
| COC(=O)C1=C[C@H](n2cc(CNC(=O)[C@]34CCC(C)(C)C[C@H]3C3=CC[C@@H]5[C@@]6(C)CC[C@H](O)C(C)(C)[C@@H]6CC[C@@]5(C)[C@]3(C)CC4)nn2)[C@@H](NC(C)=O)[C@H]([C@H](O)[C@H](O)CO)O1 | Non-Toxic | – | 28.3 µM | > 200 µM | > 7.1 | – |
| COC(=O)C1=C[C@H](NC(=O)[C@]23CCC(C)(C)C[C@H]2C2=CC[C@@H]4[C@@]5(C)CC[C@H](O)C(C)(C)[C@@H]5CC[C@@]4(C)[C@]2(C)CC3)[C@@H](NC(C)=O)[C@H]([C@H](OC(C)=O)[C@@H](COC(C)=O)OC(C)=O)O1 | Non-Toxic | – | 8.3 µM | 188 µM | 22.7 | Activity (Influenza A virus [6]): Active; Activity (MDCK [7]): Non-Toxic; Activity (Erythrocyte): Non-Toxic; inhibition [8]: Active; inhibition [9]: inactive |
| CC(=O)N[C@H]1[C@H]([C@H](O)[C@H](O)CO)OC(C(=O)O)=C[C@@H]1O [NEU5AC2EN] | – | – | – | – | – | Ki [10]: 4 µM |
| COC(=O)C1=C[C@@H](n2cc(CNC(=O)[C@]34CC[C@@H](C)[C@H](C)[C@H]3C3=CC[C@@H]5[C@@]6(C)CC[C@H](O)C(C)(C)[C@@H]6CC[C@@]5(C)[C@]3(C)CC4)nn2)[C@@H](NC(C)=O)[C@H]([C@H](O)[C@H](O)CO)O1 | Non-Toxic | Toxic | > 100 µM | – | – | – |
| COC(=O)C1=C[C@H](NC(=O)[C@]23CCC(C)(C)C[C@H]2C2=CC[C@@H]4[C@@]5(C)CC[C@H](O)C(C)(C)[C@@H]5CC[C@@]4(C)[C@]2(C)CC3)[C@@H](NC(C)=O)[C@H]([C@H](O)[C@H](O)CO)O1 | Non-Toxic | Toxic | – | – | – | – |
| C=C(C)[C@@H]1CC[C@]2(C(=O)NCc3cn([C@H]4C=C(C(=O)OC)O[C@@H]([C@H](O)[C@H](O)CO)[C@@H]4NC(C)=O)nn3)CC[C@]3(C)[C@H](CC[C@@H]4[C@@]5(C)CC[C@H](O)C(C)(C)[C@@H]5CC[C@]43C)[C@@H]12 | Non-Toxic | – | > 100 µM | – | – | – |
| COC(=O)C1=C[C@H](NC(=O)[C@]23CCC(C)(C)C[C@H]2C2=CC[C@@H]4[C@@]5(C)CC[C@H](O)C(C)(C)[C@@H]5CC[C@@]4(C)[C@]2(C)C[C@H]3O)[C@@H](NC(C)=O)[C@H]([C@H](O)[C@H](O)CO)O1 | Non-Toxic | – | 40.5 µM | > 200 µM | > 4.9 | – |
| COC(=O)C1=C[C@H](NC(=O)[C@]23CC[C@@H](C)[C@H](C)[C@H]2C2=CC[C@@H]4[C@@]5(C)CC[C@H](O)C(C)(C)[C@@H]5CC[C@@]4(C)[C@]2(C)CC3)[C@H](NC(C)=O)[C@H]([C@H](OC(C)=O)[C@@H](COC(C)=O)OC(C)=O)O1 | Non-Toxic | Non-Toxic | 19.2 µM | 136 µM | 7.1 | – |
